Assay results taken from PMC5812400 (ESMO Open, 2018).
“Also recorded” adds a separate entry of the source.

Test system: adult patients with advanced non-haematological malignancies
Experiment: Safety and tolerability
Type: in vivo, human
Procedure, shortened: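 Patients on milled oral capsules, fasted, in 28-day cycles. AEs and SAEs recorded from first dose through 30 days after last dose. Graded by NCI CTCAE v4.03 and coded to MedDRA v19.0. Relatedness to study drug judged by investigator.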

CC(C)n1nc(-c2ccc3oc(N)nc3c2)c2c(N)ncnc21 [TAK-228, Sapanisertib]
Drug-related AE: Dry mouth (QW 20 mg (n=7)): 0 n (%) | Drug-related AE: Fatigue (QW 20 mg (n=7)): 3 (43) n (%) | Drug-related AE: Hyperglycaemia (QW 20 mg (n=7)): 0 n (%) | Drug-related AE: Nausea (QW 20 mg (n=7)): 4 (57) n (%) | Drug-related AE: Pruritus (QW 20 mg (n=7)): 0 n (%) | Drug-related AE: Rash (maculopapular) (QW 20 mg (n=7)): 0 n (%) | Drug-related AE: Stomatitis (QW 20 mg (n=7)): 0 n (%) | Drug-related AE: Vomiting (QW 20 mg (n=7)): 2 (29) n (%) | Drug-related SAE (QW 20 mg (n=7)): 0 n (%) | Drug-related grade ≥3 AE (QW 20 mg (n=7)): 2 (29) n (%) | Grade ≥3 AE (QW 20 mg (n=7)): 5 (71) n (%) | Grade ≥3 AE: Abdominal pain (QW 20 mg (n=7)): 1 (14) n (%) | Grade ≥3 AE: Anaemia (QW 20 mg (n=7)): 1 (14) n (%) | Grade ≥3 AE: Diarrhoea (QW 20 mg (n=7)): 1 (14) n (%) | Grade ≥3 AE: Hypercalcaemia (QW 20 mg (n=7)): 0 n (%) | Grade ≥3 AE: Hyperglycaemia (QW 20 mg (n=7)): 0 n (%) | Grade ≥3 AE: Hypophosphataemia (QW 20 mg (n=7)): 0 n (%) | Grade ≥3 AE: Hypotension (QW 20 mg (n=7)): 2 (29) n (%) | Grade ≥3 AE: Nausea (QW 20 mg (n=7)): 1 (14) n (%) | Grade ≥3 AE: Vomiting (QW 20 mg (n=7)): 1 (14) n (%) | On-study deaths (QW 20 mg (n=7)): 0 n (%) | SAE (QW 20 mg (n=7)): 4 (57) n (%) | AE resulting in TAK-228 discontinuation (QW 30 mg (n=13)): 3 (23) n (%) | Drug-related AE (QW 30 mg (n=13)): 11 (85) n (%) | Drug-related AE: Asthaenia (QW 30 mg (n=13)): 0 n (%) | Drug-related AE: Decreased appetite (QW 30 mg (n=13)): 2 (15) n (%) | Drug-related AE: Dehydration (QW 30 mg (n=13)): 0 n (%) | Drug-related AE: Diarrhoea (QW 30 mg (n=13)): 2 (15) n (%) | Drug-related AE: Dry mouth (QW 30 mg (n=13)): 1 (8) n (%) | Drug-related AE: Fatigue (QW 30 mg (n=13)): 6 (46) n (%) | Drug-related AE: Hyperglycaemia (QW 30 mg (n=13)): 3 (23) n (%) | Drug-related AE: Nausea (QW 30 mg (n=13)): 5 (39) n (%) | Drug-related AE: Pruritus (QW 30 mg (n=13)): 1 (8) n (%) | Drug-related AE: Rash (maculopapular) (QW 30 mg (n=13)): 2 (15) n (%) | Drug-related AE: Stomatitis (QW 30 mg (n=13)): 2 (15) n (%) | Drug-related AE: Vomiting (QW 30 mg (n=13)): 7 (54) n (%) | Drug-related SAE (QW 30 mg (n=13)): 2 (15) n (%) | Drug-related grade ≥3 AE (QW 30 mg (n=13)): 4 (31) n (%) | Grade ≥3 AE (QW 30 mg (n=13)): 7 (54) n (%) | Grade ≥3 AE: Abdominal pain (QW 30 mg (n=13)): 1 (8) n (%) | Grade ≥3 AE: Anaemia (QW 30 mg (n=13)): 1 (8) n (%) | Grade ≥3 AE: Hypercalcaemia (QW 30 mg (n=13)): 2 (15) n (%) | Grade ≥3 AE: Hyperglycaemia (QW 30 mg (n=13)): 3 (23) n (%) | Grade ≥3 AE: Hypophosphataemia (QW 30 mg (n=13)): 1 (8) n (%) | Grade ≥3 AE: Hypotension (QW 30 mg (n=13)): 0 n (%) | Grade ≥3 AE: Nausea (QW 30 mg (n=13)): 1 (8) n (%) | Grade ≥3 AE: Vomiting (QW 30 mg (n=13)): 1 (8) n (%) | On-study deaths (QW 30 mg (n=13)): 1 (8) n (%) | SAE (QW 30 mg (n=13)): 6 (46) n (%) | AE resulting in TAK-228 discontinuation (QW Total (n=20)): 3 (15) n (%) | Drug-related AE (QW Total (n=20)): 16 (80) n (%) | Drug-related AE: Asthaenia (QW Total (n=20)): 1 (5) n (%) | Drug-related AE: Decreased appetite (QW Total (n=20)): 3 (15) n (%) | Drug-related AE: Dehydration (QW Total (n=20)): 1 (5) n (%) | Drug-related AE: Diarrhoea (QW Total (n=20)): 6 (30) n (%) | Drug-related AE: Dry mouth (QW Total (n=20)): 1 (5) n (%) | Drug-related AE: Fatigue (QW Total (n=20)): 9 (45) n (%) | Drug-related AE: Hyperglycaemia (QW Total (n=20)): 3 (15) n (%) | Drug-related AE: Nausea (QW Total (n=20)): 9 (45) n (%) | Drug-related AE: Pruritus (QW Total (n=20)): 1 (5) n (%) | Drug-related AE: Rash (maculopapular) (QW Total (n=20)): 2 (10) n (%) | Drug-related AE: Stomatitis (QW Total (n=20)): 2 (10) n (%) | Drug-related AE: Vomiting (QW Total (n=20)): 9 (45) n (%) | Drug-related SAE (QW Total (n=20)): 2 (10) n (%) | Drug-related grade ≥3 AE (QW Total (n=20)): 6 (30) n (%) | Grade ≥3 AE (QW Total (n=20)): 12 (60) n (%) | Grade ≥3 AE: Abdominal pain (QW Total (n=20)): 2 (10) n (%) | Grade ≥3 AE: Anaemia (QW Total (n=20)): 2 (10) n (%) | Grade ≥3 AE: Diarrhoea (QW Total (n=20)): 1 (5) n (%) | Grade ≥3 AE: Hypercalcaemia (QW Total (n=20)): 2 (10) n (%) | Grade ≥3 AE: Hyperglycaemia (QW Total (n=20)): 3 (15) n (%) | Grade ≥3 AE: Hypophosphataemia (QW Total (n=20)): 1 (5) n (%) | Grade ≥3 AE: Hypotension (QW Total (n=20)): 2 (10) n (%) | Grade ≥3 AE: Nausea (QW Total (n=20)): 2 (10) n (%) | Grade ≥3 AE: Vomiting (QW Total (n=20)): 2 (10) n (%) | On-study deaths (QW Total (n=20)): 1 (5) n (%) | SAE (QW Total (n=20)): 10 (50) n (%) | Asthaenic conditions, patients (QW arm): 60% | Drug-related AE of any grade: diarrhoea (QW arm): 30% | Drug-related AE of any grade: fatigue (QW arm): 45% | Drug-related AE of any grade: nausea (QW arm): 45% | Drug-related AE of any grade: vomiting (QW arm): 45% | Grade ≥3 AE: Abdominal pain (QW arm): 10% | Grade ≥3 AE: Anaemia (QW arm): 10% | Grade ≥3 AE: Hypercalcaemia (QW arm): 10% | Grade ≥3 AE: Hyperglycaemia (QW arm): 15% | Grade ≥3 AE: Hypotension (QW arm): 10% | Grade ≥3 AE: Nausea (QW arm): 10% | Grade ≥3 AE: Vomiting (QW arm): 10% | SAEs, patients (QW arm): 50% | Patients experiencing AEs (TAK-228 QD arm): 100% | Patients with drug-related AEs (TAK-228 QD arm): 94% | Patients experiencing AEs (TAK-228 QW arm): 95% | Patients with drug-related AEs (TAK-228 QW arm): 80% | AEs of interest (hyperglycaemia, rash, renal insufficiency, mucosal inflammation and asthaenic conditions), patients (all treatment arms): ≥ 10% | Most commonly reported drug-related AEs (fatigue, diarrhoea and nausea), patients (treatment period, across all treatment arms): ≥ 25% | On-study deaths and relatedness to study drugs (whole study, all arms): Three on-study deaths occurred, all considered unrelated to study drugs; also recorded: Three deaths occurred during the study, one in each treatment arm; none were considered related to study drugs
